Each structure is given as a SMILES string. Calls of active or inactive are those of the source. The rule behind the calls is not given here. Where only a bound is given, the exact number is not on record here.

For 11 compounds, IC50 and Activity results are on record in ChEMBL document CHEMBL4118058, “Amino Acid Conjugated Anthraquinones from the Marine-Derived Fungus Penicillium sp. SCSIO sof101” (J Nat Prod, 2017).

One assay has as its system HeLa. Kind of assay: Cytotoxicity against human HeLa cells assessed as reduction in cell viability after 72 hrs by alamar blue assay. Format: cell-based. A digest of the protocol:
(§1)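 Cells seeded at 2 × 10^4 cells/well and exposed to compound for 72 h. DMSO was the negative control and doxorubicin the positive control. AlamarBlue (1:10 dilution) was then added for 4 h at 37 °C, and absorbance was read at 590 nm.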

Assay [1] concerns Jurkat. The assay can be described thus: Cytotoxicity against human Jurkat T cells assessed as reduction in cell viability after 72 hrs by alamar blue assay. The format is cell-based. Put shortly:
as §1

The next assay concerns K562. Kind of assay: Cytotoxicity against human K562 cells assessed as reduction in cell viability after 72 hrs by alamar blue assay. The conditions noted are these: K562, 72 h. The format is cell-based. Put shortly: as §1
Assay [2] has as its system Jurkat. Kind of assay: Anti-inflammatory activity in PMA/ionomycin stimulated human Jurkat T cells assessed as reduction in IL-2 secretion at 20 uM preincubated for 20 mins followed by PMA/ionomycin stimulation measured after 12 hrs by ELISA. Format: functional, cell-based. A digest of the protocol: (§2)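 Jurkat T cells seeded at 1 × 10^5 cells/well and pretreated with compound for 20 min, then stimulated with PMA (40 nM) plus ionomycin (1 μM) for 12 h at 37 °C. DMSO was the negative control and FK506 (100 nM) the positive control. IL-2 in 100 μL supernatant was measured by sandwich ELISA with streptavidin detector and TMB substrate, read at 450 nm.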

Assay [3] concerns Jurkat. Kind of assay: Anti-inflammatory activity in PMA/ionomycin stimulated human Jurkat T cells assessed as reduction in IL-2 secretion preincubated for 20 mins followed by PMA/ionomycin stimulation measured after 12 hrs by ELISA. Format: functional, cell-based. A digest of the protocol: as §2

In the case of `O=C1c2cc(CO)cc(O)c2C(=O)c2c1cc(O)c(Cl)c2O`, the IC50 with HeLa, in the assay on Jurkat [1] and in the assay with K562 was > 10 µM in each case.
As for `CC(C)[C@H](NC(=O)c1cc(O)c2c(c1)C(=O)c1cc(O)c(Cl)c(O)c1C2=O)C(=O)O`, the IC50 in the assay with HeLa is > 10 µM; in the assay on Jurkat [1], > 10 µM; in the assay with Jurkat [3], 5.1 µM; with K562, > 10 µM. The outcome in the assay with Jurkat [2] was Active.
On to `CC(C)C[C@H](NC(=O)c1cc(O)c2c(c1)C(=O)c1cc(O)c(Cl)c(O)c1C2=O)C(=O)O`, for which the IC50 in the assay with HeLa, in the assay on Jurkat [1] and in the assay with K562 was > 10 µM in each case. The result with Jurkat [2] was Active.
On to `CC(C)[C@H](NC(=O)c1cc(O)c2c(c1)C(=O)c1cc(O)cc(O)c1C2=O)C(=O)O`, for which the IC50 in the assay with HeLa, in the assay with Jurkat [1] and in the assay with K562 was > 10 µM in each case. For the same compound, the outcome in the assay with Jurkat [2] was Active.
As to `C=CC[C@@H]1/C=C(\C)C[C@H](C)C[C@H](OC)[C@H]2O[C@@](O)(C(=O)C(=O)N3CCCC[C@H]3C(=O)O[C@H](/C(C)=C/[C@@H]3CC[C@@H](O)[C@H](OC)C3)[C@H](C)[C@@H](O)CC1=O)[C@H](C)C[C@@H]2OC` [TACROLIMUS ANHYDROUS], the half-inhibitory concentration (IC50) with Jurkat [3] is 5.8 µM.
Turning to `CCC(C)[C@H](NC(=O)c1cc(O)c2c(c1)C(=O)c1cc(O)c(Cl)c(O)c1C2=O)C(=O)O` (some centres undefined), the IC50 in the assay with HeLa, in the assay with Jurkat [1] and with K562 was > 10 µM throughout. In addition, the result with Jurkat [2] was Active.
Turning to `CCC(C)[C@H](NC(=O)c1cc(O)c2c(c1)C(=O)c1cc(O)cc(O)c1C2=O)C(=O)OC` (some centres undefined), the half-inhibitory concentration (IC50) in the assay on HeLa is > 10 µM; in the assay on Jurkat [1], > 10 µM; in the assay on Jurkat [3], 12 µM; in the assay on K562 it was > 10 µM. In addition, the outcome in the assay on Jurkat [2] was Active.
Consider `O=C(O)c1cc(O)c2c(c1)C(=O)c1cc(O)cc(O)c1C2=O` [EMODIC ACID], for which the IC50 in the assay with HeLa, in the assay on Jurkat [1] and in the assay on K562 was > 10 µM in each case. For the same compound, the result in the assay with Jurkat [2] was Active.
Regarding `C[C@H](NC(=O)c1cc(O)c2c(c1)C(=O)c1cc(O)cc(O)c1C2=O)C(=O)O`, the IC50 in the assay with HeLa, with Jurkat [1] and in the assay with K562 was > 10 µM in each case. Also, the result in the assay on Jurkat [2] was Active.
As to `CCC(C)[C@H](NC(=O)c1cc(O)c2c(c1)C(=O)c1cc(O)cc(O)c1C2=O)C(=O)O` (some centres undefined), the IC50 with HeLa was > 10 µM; in the assay on Jurkat [1], > 10 µM; in the assay with Jurkat [3] it was 5.4 µM; in the assay on K562, > 10 µM. In the assay with Jurkat [2], the outcome was Active.
Take `COC(=O)[C@@H](NC(=O)c1cc(O)c2c(c1)C(=O)c1cc(O)cc(O)c1C2=O)C(C)C`: the 50% inhibitory concentration (IC50) is > 10 µM in the assay on HeLa, > 10 µM with Jurkat [1], 4.1 µM in the assay on Jurkat [3] and > 10 µM in the assay on K562. Moreover, the result in the assay with Jurkat [2] was Active.
